Calls of active or inactive are those of the source. The rule behind the calls is not given here.
Legend:
MCF7 = experiment: Antiproliferative activity against human MCF7 cells after 72 hrs by MTS/PMS assay; assay type: functional, cell-based; conditions: MCF7, 72 h
Method in brief: (§1)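 Cells grown in medium with non-essential amino acids, 2 mM L-glutamine, streptomycin, penicillin and 10% FBS at 37 °C, 5% CO2; seeded 2000/well, attached overnight. Test agent added over a concentration range in DMSO (1% final), 72 h exposure. Viable cells counted by MTS/PMS read-out against 1% DMSO wells as 100% proliferation. IC50 taken as mean ± SD of at least two separate experiments, each in triplicate.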

SK-BR-3 = experiment: Antiproliferative activity against human SKBR3 cells after 72 hrs by MTS/PMS assay; assay type: functional, cell-based; conditions: SK-BR-3, 72 h; method in brief: as §1
[1] = target: T1, Heat shock protein HSP90 (Homo sapiens) (UniProt P07900+P08238); experiment: Inhibition of Hsp90 in human MCF7 cells assessed as induction of Her2 degradation at 5 fold IC50 after 24 hrs by Western blot method; assay type: cell-based
Method in brief: (§2)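 MCF-7 cells treated 24 h with compound in DMSO (1% final); geldanamycin 500 nM served as positive control and DMSO as vehicle control. Cells harvested in cold PBS and lysed 1 h on ice in RIPA with 1 mM PMSF, 2 mM orthovanadate and protease inhibitors. Lysates clarified 14,000g, 15 min, 4 °C. Protein (20 µg, BCA) resolved under reducing conditions and blotted on PVDF for Her2, Raf and Akt, with actin as loading control. Detection by HRP secondary antibody and chemiluminescence.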

[2] = target: T1, Heat shock protein HSP90 (Homo sapiens); experiment: Inhibition of Hsp90 in human MCF7 cells assessed as induction of Raf degradation at 0.5 fold IC50 after 24 hrs by Western blot method; assay type: cell-based; method in brief: as §2
[3] = target: T1, Heat shock protein HSP90 (Homo sapiens); experiment: Inhibition of Hsp90 in human MCF7 cells assessed as induction of Raf degradation at 5 fold IC50 after 24 hrs by Western blot method; assay type: cell-based; method in brief: as §2
[4] = target: T1, Heat shock protein HSP90 (Homo sapiens); experiment: Inhibition of Hsp90 in human MCF7 cells assessed as induction of Her2 degradation at 0.5 fold IC50 after 24 hrs by Western blot method; assay type: cell-based; method in brief: as §2
[5] = target: T1, Heat shock protein HSP90 (Homo sapiens); experiment: Inhibition of Hsp90 in human MCF7 cells assessed as induction of Akt degradation at 5 fold IC50 after 24 hrs by Western blot method; assay type: cell-based; method in brief: as §2
[6] = target: T1, Heat shock protein HSP90 (Homo sapiens); experiment: Inhibition of Hsp90 in human MCF7 cells assessed as induction of Akt degradation at 0.5 fold IC50 after 24 hrs by Western blot method; assay type: cell-based; method in brief: as §2
A549 = experiment: Antiproliferative activity against human A549 cells after 72 hrs by MTS/PMS assay; assay type: functional, cell-based; conditions: A549, 72 h; method in brief: as §1
HT-29 = experiment: Antiproliferative activity against human HT-29 cells after 72 hrs by MTS/PMS assay; assay type: functional, cell-based; conditions: HT-29, 72 h; method in brief: as §1
[7] = Antiproliferative activity against human PC3MM2 cells after 72 hrs by MTS/PMS assay; assay type: functional, cell-based; conditions: PC3MM2, 72 h; method in brief: as §1

Row | SMILES | IC50 (MCF7) | IC50 (SK-BR-3) | inhibition [1] | inhibition [2] | inhibition [3] | inhibition [4] | inhibition [5] | inhibition [6] | IC50 (A549) | IC50 (HT-29) | IC50 [7]
1 | COc1c(O[C@H]2OC(C)(C)[C@@H](OC)[C@H](O)[C@@H]2O)ccc2cc(NC(=O)CC/C=C/CCC(=O)Nc3cc4ccc(O[C@H]5OC(C)(C)[C@@H](OC)[C@H](O)[C@@H]5O)c(OC)c4oc3=O)c(=O)oc12 | > 100000 nM | 52000 nM | – | – | – | – | – | – | – | – | –
2 | COc1cc2cc(NC(=O)CC/C=C/CCC(=O)Nc3cc4cc(OC)c(O[C@H]5OC(C)(C)[C@@H](OC)[C@H](O)[C@@H]5O)c(C)c4oc3=O)c(=O)oc2c(C)c1O[C@H]1OC(C)(C)[C@@H](OC)[C@H](O)[C@@H]1O | 2610 nM | 4100 nM | – | – | – | – | – | – | – | – | –
3 | COc1ccc(C(=O)Nc2cc3cc(OC)c(O[C@@H]4OC(C)(C)[C@H](OC)[C@@H](O)[C@H]4O)c(C)c3oc2=O)cc1-c1cc(C(=O)Nc2cc3cc(OC)c(O[C@@H]4OC(C)(C)[C@H](OC)[C@@H](O)[C@H]4O)c(C)c3oc2=O)ccc1OC | 720 nM | 110 nM | Active | Active | Active | Active | Active | Active | – | – | –
4 | COc1ccc(C(=O)Nc2cc3ccc(OC4CCN(C)CC4)c(C)c3oc2=O)cc1-c1cc(C(=O)Nc2cc3ccc(OC4CCN(C)CC4)c(C)c3oc2=O)ccc1OC | 14200 nM | 4980 nM | – | – | – | – | – | – | – | – | –
5 | COc1cc(C(=O)Nc2cc3ccc(O[C@@H]4OC(C)(C)[C@H](OC)[C@@H](O)[C@H]4O)c(C)c3oc2=O)cc(-c2cc(OC)cc(C(=O)Nc3cc4ccc(O[C@@H]5OC(C)(C)[C@H](OC)[C@@H](O)[C@H]5O)c(C)c4oc3=O)c2)c1 | 1850 nM | 1950 nM | – | – | – | – | – | – | 28900 nM | 11700 nM | 12500 nM
6 | COc1ccc(C(=O)Nc2cc3ccc(O[C@@H]4OC(C)(C)[C@H](OC)[C@@H](O)[C@H]4O)c(OC)c3oc2=O)cc1-c1cc(C(=O)Nc2cc3ccc(O[C@@H]4OC(C)(C)[C@H](OC)[C@@H](O)[C@H]4O)c(OC)c3oc2=O)ccc1OC | 880 nM | 910 nM | Active | Active | Active | Active | Active | Active | 210 nM | 270 nM | 270 nM
7 | Cc1c(OC2CCN(C)CC2)ccc2cc(NC(=O)CCCCCCCCC(=O)Nc3cc4ccc(OC5CCN(C)CC5)c(C)c4oc3=O)c(=O)oc12 | 3680 nM | 2840 nM | – | – | – | – | – | – | 13200 nM | 3900 nM | 10200 nM
8 | COc1c(OC2CCN(C)CC2)ccc2cc(NC(=O)CC/C=C/CCC(=O)Nc3cc4ccc(OC5CCN(C)CC5)c(OC)c4oc3=O)c(=O)oc12 | 1120 nM | 2220 nM | inactive | inactive | inactive | inactive | inactive | inactive | 1220 nM | – | 60 nM
9 | COc1cc2cc(NC(=O)CCC/C=C/CCCC(=O)Nc3cc4cc(OC)c(OC5CCN(C)CC5)c(C)c4oc3=O)c(=O)oc2c(C)c1OC1CCN(C)CC1 | 310 nM | 220 nM | Active | Active | Active | Active | Active | Active | 37700 nM | – | 380 nM
10 | COc1ccc(C(=O)Nc2cc3ccc(OC(C)=O)c(C)c3oc2=O)cc1-c1cc(C(=O)Nc2cc3ccc(OC(C)=O)c(C)c3oc2=O)ccc1OC | > 100000 nM | 11800 nM | – | – | – | – | – | – | – | – | –
11 | COc1c(O[C@H]2OC(C)(C)[C@@H](OC)[C@H](O)[C@@H]2O)ccc2cc(NC(=O)C/C=C/CC(=O)Nc3cc4ccc(O[C@H]5OC(C)(C)[C@@H](OC)[C@H](O)[C@@H]5O)c(OC)c4oc3=O)c(=O)oc12 | > 100000 nM | > 100000 nM | – | – | – | – | – | – | – | – | –
12 | COc1cc(C(=O)Nc2cc3ccc(O[C@@H]4OC(C)(C)[C@H](OC)[C@@H](O)[C@H]4O)c(C)c3oc2=O)cc(-c2cc(C(=O)Nc3cc4ccc(O[C@@H]5OC(C)(C)[C@H](OC)[C@@H](O)[C@H]5O)c(C)c4oc3=O)ccc2OC)c1 | 38000 nM | 28500 nM | – | – | – | – | – | – | – | – | –
13 | Cc1c(OC2CCN(C)CC2)ccc2cc(NC(=O)CCCCCCC(=O)Nc3cc4ccc(OC5CCN(C)CC5)c(C)c4oc3=O)c(=O)oc12 | 2820 nM | 1190 nM | – | – | – | – | – | – | 30400 nM | 26300 nM | 13800 nM
14 | Cc1c(OC2CCN(C)CC2)ccc2cc(NC(=O)CCCCC(=O)Nc3cc4ccc(OC5CCN(C)CC5)c(C)c4oc3=O)c(=O)oc12 | 2460 nM | 1260 nM | – | – | – | – | – | – | – | – | –
15 | COc1cc2cc(NC(=O)C/C=C/CC(=O)Nc3cc4cc(OC)c(OC5CCN(C)CC5)c(C)c4oc3=O)c(=O)oc2c(C)c1OC1CCN(C)CC1 | 560 nM | 270 nM | Active | Active | Active | Active | Active | Active | 1250 nM | – | 170 nM
16 | COc1cc2cc(NC(=O)CC/C=C/CCC(=O)Nc3cc4cc(OC)c(OC5CCN(C)CC5)c(C)c4oc3=O)c(=O)oc2c(C)c1OC1CCN(C)CC1 | 1310 nM | 1100 nM | Active | Active | Active | Active | Active | Active | 1440 nM | – | 4860 nM
17 | CO[C@H]1[C@H](OC(=O)c2ccc(C)[nH]2)[C@H](O)[C@@H](Oc2ccc3c(O)c(NC(=O)c4c[nH]c(C(=O)Nc5c(O)c6ccc(O[C@H]7OC(C)(C)[C@@H](OC)[C@H](OC(=O)c8ccc(C)[nH]8)[C@@H]7O)c(C)c6oc5=O)c4C)c(=O)oc3c2C)OC1(C)C [COUMERMYCIN A1] | 8800 nM | 5000 nM | – | – | – | – | – | – | – | – | –
18 | CO[C@H]1[C@H](O)[C@H](O)[C@@H](Oc2ccc3cc(NC(=O)C/C=C/CC(=O)Nc4cc5ccc(O[C@H]6OC(C)(C)[C@@H](OC)[C@H](O)[C@@H]6O)c(C)c5oc4=O)c(=O)oc3c2C)OC1(C)C | 53100 nM | > 100000 nM | – | – | – | – | – | – | – | – | –
19 | COc1ccc(C(=O)Nc2cc3ccc(OCCCN(C)C)c(C)c3oc2=O)cc1-c1cc(C(=O)Nc2cc3ccc(OCCCN(C)C)c(C)c3oc2=O)ccc1OC | 11700 nM | 9500 nM | – | – | – | – | – | – | 93400 nM | 62700 nM | 52300 nM
20 | COc1cc2cc(NC(=O)C/C=C/CC(=O)Nc3cc4cc(OC)c(O[C@H]5OC(C)(C)[C@@H](OC)[C@H](O)[C@@H]5O)c(C)c4oc3=O)c(=O)oc2c(C)c1O[C@H]1OC(C)(C)[C@@H](OC)[C@H](O)[C@@H]1O | 168000 nM | 106000 nM | – | – | – | – | – | – | – | – | –
21 | CO[C@@H]1[C@@H](O)[C@@H](O)[C@H](Oc2ccc3cc(NC(=O)c4cccc(-c5cccc(C(=O)Nc6cc7ccc(O[C@@H]8OC(C)(C)[C@H](OC)[C@@H](O)[C@H]8O)c(C)c7oc6=O)c5)c4)c(=O)oc3c2C)OC1(C)C | 1260 nM | 860 nM | – | – | – | – | – | – | – | – | –
22 | CO[C@H]1[C@H](O)[C@H](O)[C@@H](Oc2ccc3cc(NC(=O)CC/C=C/CCC(=O)Nc4cc5ccc(O[C@H]6OC(C)(C)[C@@H](OC)[C@H](O)[C@@H]6O)c(C)c5oc4=O)c(=O)oc3c2C)OC1(C)C | 3900 nM | 1500 nM | – | – | – | – | – | – | – | – | –
23 | Cc1c(OC2CCN(C)CC2)ccc2cc(NC(=O)CC/C=C\CCC(=O)Nc3cc4ccc(OC5CCN(C)CC5)c(C)c4oc3=O)c(=O)oc12 | 49900 nM | > 100000 nM | – | – | – | – | – | – | 77600 nM | – | 32900 nM
24 | COc1c(OC2CCN(C)CC2)ccc2cc(NC(=O)CCC/C=C/CCCC(=O)Nc3cc4ccc(OC5CCN(C)CC5)c(OC)c4oc3=O)c(=O)oc12 | 880 nM | 370 nM | Active | Active | Active | Active | Active | Active | 1210 nM | – | 50 nM
25 | COc1c(OC2CCN(C)CC2)ccc2cc(NC(=O)C/C=C/CC(=O)Nc3cc4ccc(OC5CCN(C)CC5)c(OC)c4oc3=O)c(=O)oc12 | 1460 nM | 710 nM | Active | Active | Active | Active | Active | Active | – | – | 8630 nM
26 | Cc1c(OC2CCN(C)CC2)ccc2cc(NC(=O)CCCC/C=C/CCCCC(=O)Nc3cc4ccc(OC5CCN(C)CC5)c(C)c4oc3=O)c(=O)oc12 | 730 nM | 510 nM | – | – | – | – | – | – | – | – | –

From ChEMBL document CHEMBL1821679, “Targeting the heat shock protein 90 dimer with dimeric inhibitors” (J Med Chem, 2011)
